Results on 39 compounds are retold here after ChEMBL document CHEMBL4513216, “Probing the Open Global Health Chemical Diversity Library for Multistage-Active Starting Points for Next-Generation Antimalarials” (ACS Infect Dis, 2020).

The series can be described thus: Toxicity liver stage against HepG2, at 10uM. On the set-up: test concentration 10 uM, cell line HepG2-A16-CD81EGFP. The class given is cell-based. Conditions: human, HepG2-A16-CD81EGFP cells; read-out: INHIBITION
In short, it runs like this: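 Uninfected HepG2-A16-CD81EGFP cells, 3 × 10^3 per well, 1536-well, plated on prespotted compound at 10 μM final, parasite-free screening media added to match infected plates; puromycin 10 μM positive, DMSO 0.5% negative; run in parallel with 48 h PbLuc assay at 37 °C, 5% CO2; viability by CellTiter-Glo luminescence, normalized to controls.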

For the compound `Cc1[nH]c(C2(N)CCCCC2)nc(=O)c1C`, the cytotoxicity at 10 µM was -0.846%.

On to `COc1ccc(NC(C)=O)cc1OCc1cccnc1`, for which the cytotoxicity at 10 µM is -23.5%.

For `Cc1n[nH]c(C2CN(C(=O)c3ccc4c(c3)CCCC4)CCO2)n1` (centres undefined), the cytotoxicity at 10 µM was -10.8%.

On to `Cc1ccc2c(c1)C1(CCNCC1)CC2NC(C)C` (centres undefined), for which the cytotoxicity at 10 µM is -9.73%.

Regarding `Cc1noc(C)c1CNC(=O)N(C1CC1)C(C)c1ccco1` (centres undefined), the cytotoxicity at 10 µM was determined as 5.68%.

Regarding `COC(=O)c1ccc(N2CCN(Cc3csc(C)n3)CC2)nn1`, the cytotoxicity at 10 µM is -1.7%.

For the compound `COCCN1CCN(C(=O)c2ccccc2C(C)=O)[C@H]2CS(=O)(=O)C[C@H]21`, the cytotoxicity at 10 µM is -5.95%.

Regarding `CC(O)CN1CCN(Cc2cccc(C(=O)N3CCCCC3)c2)CC1` (centres undefined), the cytotoxicity at 10 µM is -4.83%.

For the compound `O=C(CCC(=O)Nc1ccccc1)NCC(=O)c1ccc(F)cc1F`, the cytotoxicity at 10 µM was -0.493%.

`Nc1c(Cl)cnn1C1CCN(Cc2ccccc2)C1` (centres undefined): the cytotoxicity at 10 µM came to 0.648%.

With `CN(C)c1cc2c(nn1)CCN(C(=O)C1Cc3ccccc3S1)C2` (centres undefined), the cytotoxicity at 10 µM was -9.52%.

Consider `CC(C)N(C)Cc1cc(=O)n2c(n1)CN(C(=O)c1ccnnc1)CCC2`, for which the cytotoxicity at 10 µM worked out at 2.95%.

Regarding `Cn1cc(C(=O)NCCc2csc(-c3ccccc3)n2)ccc1=O`, the cytotoxicity at 10 µM is -6.7%.

As to `O=C(C1CCC1)N1C[C@@H](c2ccsc2)[C@@H]2CN(C3CCCC3)CC[C@@H]21`, the cytotoxicity at 10 µM was -1.51%.

Regarding `O=C1NC[C@@]2(C(=O)O)CN(Cc3ccc(Oc4ccccc4)cc3)C[C@@H]12`, the cytotoxicity at 10 µM is -8.39%.

For `Cc1noc(-c2cccnc2N2CCN(c3cnn(C)c3)CC2)n1`, the cytotoxicity at 10 µM came to 1.12%.

As for `COCC(=O)N1CCN(Cc2cc(F)cc(Br)c2)CC1`, the cytotoxicity at 10 µM stood at 15.8%.

For the compound `Cc1nc(C2(NCc3c(C)nn(C)c3N3CCOCC3)CCC2)no1`, the cytotoxicity at 10 µM worked out at 4.98%.

For `CCn1nc(C)c(NC(=O)CCn2ncc3cc(C)ccc32)c1C`, the cytotoxicity at 10 µM came out at 10.8%.

`O=C1NC[C@H]2CN(Cc3ccccn3)CCN12`: the cytotoxicity at 10 µM is -2.4%.

For `Cc1ccc(N2C[C@H]3OCC[C@H]3[C@H](C(=O)NC3CCCC3)C2)nn1`, the cytotoxicity at 10 µM was -75.6%.

Turning to `CC(=O)c1cnc(NCCCN2CCOCC2)nc1C`, the cytotoxicity at 10 µM is -2.77%.

As for `CCc1nsc(N2CCCN(C(=O)c3ccc(CC)o3)CC2)n1`, the cytotoxicity at 10 µM was 7.76%.

For the compound `Cc1ccc(CC(=O)N2CCOCC2c2ncon2)cc1` (centres undefined), the cytotoxicity at 10 µM was -2.03%.

In the case of `COc1ccccc1NC(=O)CCNC(=O)c1ccoc1`, the cytotoxicity at 10 µM is 1.66%.

For `CCCNc1nc(CS(=O)(=O)c2ccccc2)cs1`, the cytotoxicity at 10 µM was 0.939%.

As to `Cc1nsc(NC(=O)NC2CCN(C)CC2)n1`, the cytotoxicity at 10 µM is -10.7%.

`COCC(=O)N1C[C@@H]2CCCO[C@@H]2[C@H](N(C)Cc2ccco2)C1`: the cytotoxicity at 10 µM was -0.704%.

On to `CC(=O)N1C[C@H]2CNC[C@@]2(C(=O)NCCOc2ccccc2F)C1`, for which the cytotoxicity at 10 µM stood at 2.8%.

Turning to `O=C1NCCCCC1Sc1nnc(N2CCCC2)n1C1CC1` (centres undefined), the cytotoxicity at 10 µM was determined as 1.4%.

`CSc1ccc(-c2nc(CN3CCNCC3C)c(C)o2)cc1` (centres undefined): the cytotoxicity at 10 µM is -5.58%.

On to `CC(=O)N1CCC(C(=O)NCCN2CCCC(C)C2)CC1` (centres undefined), for which the cytotoxicity at 10 µM was determined as 10.7%.

With `CCS(=O)(=O)N1CCc2cc(C(=O)NC)c(NCC3CC3)nc2CC1`, the cytotoxicity at 10 µM worked out at 1.88%.

As for `O=S(=O)(C1CC1)N1CCC2(CN(c3ccccn3)C2)C1`, the cytotoxicity at 10 µM came to 5.25%.

On to `O=C(c1ccco1)N1Cc2cnn(CC3CC3)c2C(COCC2CC2)C1` (centres undefined), for which the cytotoxicity at 10 µM is 4.04%.

Turning to `CCCc1noc(C(C)N2CCN(Cc3nc(C)c(C)o3)CC2)n1` (centres undefined), the cytotoxicity at 10 µM was -10.6%.

As for `Cc1nc(CN(Cc2cccs2)C2CCS(=O)(=O)C2)oc1C` (centres undefined), the cytotoxicity at 10 µM is -6.46%.

For `Cc1ccccc1C1CCCN(C(=O)c2c[nH]c(=O)c(Cl)c2)C1` (centres undefined), the cytotoxicity at 10 µM is -59.8%.

As for `Cn1ccc(C(=O)NC2CCC23CCN(Cc2cnn(C)c2)CC3)c1` (centres undefined), the cytotoxicity at 10 µM was -146%.
